Assay results reported in ChEMBL document CHEMBL4196169 (J Med Chem, 2018).
≈ marks a conversion by molar mass, not a printed value.

Experiments:
[1] = AUClast in Sprague-Dawley rat at 2 mg/kg, iv; type: ADME, organism-based; parameters: dose 2 mg/kg, route intravenous, time 0 - last; conditions: in vivo
Summary of the method: (§1)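 Compound dosed to male C57BL/6 mice (1 mg/kg i.v., 3 mg/kg p.o.) and Sprague-Dawley rats (2 mg/kg i.v., 3 mg/kg p.o.), non-fasted, in formulation A (HCl, PEG, solutol, PBS). Beagle dogs were fasted and given 1 mg/kg i.v. in formulation B (HCl, PEG300, solutol HS 15, citrate buffer) or 3 mg/kg p.o. as solid dispersion in 100% PBS (formulation C). Plasma PK parameters were derived.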

[2] = Cmax in Sprague-Dawley rat at 3 mg/kg, po; type: ADME, organism-based; parameters: dose 3 mg/kg, route oral; conditions: in vivo; summary of the method: as §1
[3] = Apparent permeability across apical to basolateral side in human Caco2 cells; type: ADME, cell-based; conditions: Caco-2
[4] = Solubility of the compound in FaSSIF at pH 6.5 compound administered as solid dispersion measured after 15 mins; type: physicochemical
[5] = Drug level in tumor of nude mouse xenografted with human KCL22 cells at 7.5 mg/kg, po administered as solid dispersion measured after 2 hrs post first dose; type: ADME, organism-based, Neoplasm; conditions: read-out: Drug uptake
[6] = Protein binding in mouse plasma; type: ADME, cell-free; conditions: read-out: PPB
Mus musculus [7] = experiment: Dose normalized AUClast in C57BL/6 mouse at 1 mg/kg, iv; type: ADME, organism-based; conditions: in vivo; summary of the method: as §1
[8] = Cmax in Beagle dog at 3 mg/kg, po; type: ADME, organism-based, Canis lupus familiaris; parameters: dose 3 mg/kg, route oral; conditions: in vivo; summary of the method: as §1
[9] = Solubility of the compound in SGF at pH 2 compound administered as solid dispersion measured after 120 mins; type: physicochemical
Mus musculus [10] = experiment: Dose normalized AUC in mouse at 1 mg/kg, iv; type: ADME, organism-based; conditions: in vivo
[11] = Cmax in C57BL/6 mouse at 3 mg/kg, po; type: ADME, organism-based; parameters: dose 3 mg/kg, route oral; conditions: in vivo; summary of the method: as §1
[12] = Solubility of the compound at pH 4; type: physicochemical; conditions: buffer
[13] = Lipophilicity, log p of the compound by titration method; type: physicochemical; conditions: octanol/water
[14] = Oral bioavailability in C57BL/6 mouse at 3 mg/kg; type: ADME, organism-based; conditions: in vivo
Mus musculus [15] = experiment: Tlast in C57BL/6 mouse at 1 mg/kg, iv; type: ADME, organism-based; conditions: in vivo
[16] = Drug level in tumor of nude mouse xenografted with human KCL22 cells at 3 mg/kg, po bid measured after 7 hrs post dose; type: ADME, organism-based, Neoplasm; conditions: read-out: Drug uptake
Summary of the method: (§2)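 KCL-22 human CML cells were implanted subcutaneously in mice. Compound was given by oral gavage at 3 mg/kg BID for 1 week and tumor growth was compared with vehicle control. Tumor drug concentrations were measured at 1 h and 7 h.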

Mus musculus [17] = experiment: Tlast in C57BL/6 mouse at 3 mg/kg, po; type: ADME, organism-based; conditions: in vivo
[18] = Dissociation constant, pKa of the compound; type: physicochemical
Mus musculus [19] = experiment: Dose normalized AUClast in C57BL/6 mouse at 3 mg/kg, po; type: ADME, organism-based; conditions: in vivo; summary of the method: as §1
[20] = Drug level in tumor of nude mouse xenografted with human KCL22 cells at 3 mg/kg, po bid measured after 1 hr post dose; type: ADME, organism-based, Neoplasm; conditions: read-out: Drug uptake; summary of the method: as §2
Mus musculus [21] = experiment: Dose normalized Cmax in mouse at 30 mg/kg, po; type: ADME, organism-based; parameters: dose 30 mg/kg, route oral; conditions: in vivo
[22] = Tmax in C57BL/6 mouse at 3 mg/kg, po; type: ADME, organism-based; conditions: in vivo
[23] = AUClast in C57BL/6 mouse at 1 mg/kg, iv; type: ADME, organism-based; parameters: dose 1 mg/kg, route intravenous, time 0 - last; conditions: in vivo; summary of the method: as §1
Mus musculus [24] = experiment: Dose normalized Cmax in C57BL/6 mouse at 3 mg/kg, po; type: ADME, organism-based; conditions: in vivo; summary of the method: as §1
[25] = Solubility of the compound at pH 1; type: physicochemical; conditions: buffer
[26] = Solubility of the compound in aqueous buffer at pH 6.8 in presence of sodium taurocholate; type: physicochemical
Summary of the method: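 Aqueous buffer at pH 6.8, with 50 mM sodium taurocholate added at pH 6.8.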

[27] = Apparent terminal half life in C57BL/6 mouse at 1 mg/kg, iv; type: ADME, organism-based; conditions: in vivo, read-out: betat1/2(app) (converted); summary of the method: as §1
[28] = Solubility of the compound at pH 6.8; type: physicochemical; conditions: buffer
Rattus norvegicus = experiment: Tlast in Sprague-Dawley rat at 2 mg/kg, iv; type: ADME, organism-based; conditions: in vivo
[29] = Apparent permeability across basolateral to apical side in human Caco2 cells; type: ADME, cell-based; conditions: Caco-2
[30] = Volume of distribution at steady state in C57BL/6 mouse at 1 mg/kg, iv; type: ADME, organism-based; conditions: in vivo, read-out: Vdss
[31] = Solubility of the compound at pH 2; type: physicochemical; conditions: buffer
[32] = Clearance in mouse at 1 mg/kg, iv; type: ADME, organism-based; conditions: in vivo
[33] = Oral bioavailability in mouse at 30 mg/kg; type: ADME, organism-based; conditions: in vivo
Canis familiaris = experiment: Dose normalized AUClast in Beagle dog at 1 mg/kg, iv; type: ADME, organism-based, Canis lupus familiaris; conditions: in vivo; summary of the method: as §1

## O=C(Nc1ccc(OC(F)(F)Cl)cc1)c1cnc(N2CC[C@@H](O)C2)c(-c2ccn[nH]2)c1 [ASCIMINIB]
[1]
  AUC(0-t): 1890 ng·h/mL
[2]
  Cmax: 60 ng/mL
[3]
  Papp A→B: 2.3 ×10⁻⁶ cm/s
[4]
  solubility at […]: 260 µg/mL (≈ 578 µM)
[5]
  concentration at 2 h: 580 nM
[6]
  fraction unbound: 0.01
Mus musculus [7]
  AUClast/dose: 1404 ng·h/mL/mg/kg
[8]
  Cmax: 1260 ng/mL
[9]
  solubility at 2 h: 3000 µg/mL (≈ 6670 µM)
Mus musculus [10]
  AUC/dose: 3.2 µmol·h/L
[11]
  Cmax: 295 ng/mL
[12]
  solubility: 2 µg/mL (≈ 4.45 µM)
[13]
  logP: 4.1
[14]
  bioavailability: 21%
Mus musculus [15]
  Tlast: 7 h
[16]
  concentration at 7 h: 160 nM
Mus musculus [17]
  Tlast: 7 h
[18]
  pKa: 4
Mus musculus [19]
  AUClast/dose: 283 ng·h/mL/mg/kg
[20]
  concentration at 1 h: 2000 nM
Mus musculus [21]
  Cmax: 400 nM
[22]
  Tmax: 2 h
[23]
  AUC(0-t): 1400 ng·h/mL
Mus musculus [24]
  Cmax/dose: 98 ng/mL/(mg/kg)
[25]
  solubility: 2700 µg/mL (≈ 6000 µM)
[26]
  solubility: 820 µg/mL
[27]
  half-life: 1.1 h
[28]
  solubility: 1 µg/mL (≈ 2.22 µM)
Rattus norvegicus
  Tlast: 7 h
[29]
  Papp B→A: 6.8 ×10⁻⁶ cm/s
[30]
  Vd: 0.5 L/kg
[31]
  solubility: 450 µg/mL (≈ 1000 µM)
[32]
  clearance: 12 mL/min/kg
[33]
  bioavailability: 53%
Canis familiaris
  AUClast/dose: 2812 ng·h/mL/mg/kg
